Compounds with a hit are over-represented: about 2% of the library has one in this group of screens.
Xi reactivation = activators of inactive X chromosome reactivation, primary screen, imaging, XiGFP fibroblasts, GFP high-content imaging, set 2. XiGFP mouse fibroblasts, % GFP-positive cells imaging, 3 d; cells co-treated with 5-aza-dC sensitizer; scaled so ellipticine positive control = 100%. activation, % at 7.58 µM. 360,000 tested, 0.055% active;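 active = mean normalized replicate activation at least 10% and every replicate at or above 10%; inconclusive = only one of the two criteria met; inactive = mean below 10% and not all replicates reach 10%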;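 also: 0% = median of on-plate neutral control wells and 100% = ellipticine 6 µM median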
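material = 68-5-11 XiGFP fibroblast line | medium = DMEM plus 5-aza-dC sensitizer | schedule = 3 days compound exposure | benchmarks = positive control ellipticine, 6 µM final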
CASP6 VEID inh = human caspase-6 inhibitors, primary screen, biochemical, VEID-R110 fluorescence, single point, set 2; 350,000 tested, 0.53% active; P55212; AID 686996, 2013; inhibition, % at 12.5 µM; purified caspase-6, Z-VEID-R110 cleavage fluorescence;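 active = mean inhibition across replicates at least about 35%, with every replicate also reaching that limit, limit read from the data; inconclusive = only one of the two criteria met; inactive = neither criterion met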;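 also: 0% = median of neutral control wells and 100% = no fluorescence left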
Target sequence (P55212 24-179 limits assumed): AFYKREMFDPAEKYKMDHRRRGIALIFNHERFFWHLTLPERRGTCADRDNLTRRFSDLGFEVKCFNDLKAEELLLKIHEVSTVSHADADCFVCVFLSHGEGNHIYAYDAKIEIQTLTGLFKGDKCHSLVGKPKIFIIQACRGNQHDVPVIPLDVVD
Target sequence (P55212 194-293 limits assumed): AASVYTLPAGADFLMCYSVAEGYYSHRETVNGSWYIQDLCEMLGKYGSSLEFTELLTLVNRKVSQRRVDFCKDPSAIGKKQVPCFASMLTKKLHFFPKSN
DENV2 CPE rescue = inhibitors of DENV2 cytopathic effect, primary screen, cell-based, plate reader, single concentration; DENV2-infected cells, cytopathic effect rescue; CPE inhibition, % at 9.99 µM; 350,000 tested, 1.7% active; AID 651640, 2012; in the data active = CPE inhibition above about 20%, passing the limit was not always enough; inconclusive = no clear call, values can overlap the other calls; tested in BHK-21 cells;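 also: 0% = median of neutral control wells and 100% = median of positive control wells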
FN deposition inh = inhibitors of fibronectin matrix deposition, primary screen, AH1F cells, Alexa488-fibronectin fluorescence, plate reader; AH1F fibroblasts, overnight; inhibition, % at 12.6 µM; 350,000 tested, 0.086% active; AID 743247, 2014;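 active = mean inhibition across replicates of 30% or more, regardless of how many single replicates reach that level; inconclusive = mean under 30% yet at least half of replicates reach 30%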;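 also: positive control wells lacked labelled fibronectin entirely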
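Schedule: 1 h cell adhesion before compound, then overnight fibronectin incubation; test system: AH1F fibroblast monolayer depositing Alexa488-labelled fibronectin into matrix; quantity: 10000 AH1F cells per well; probe or stimulus: fluorescent fibronectin at 24 nM final; signal: fluorescence, ex 485 nm, em 525 nm; evaluation: percent inhibition as loss of matrix-bound fibronectin fluorescence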
CaV13 FRET inh = Disruptors of the CACNA1D IQ motif to Ca2+-dependent inactivation inhibitor domain association, primary screening, Förster resonance energy transfer in intact living …; AID 743397; inhibition, % at 12.3 µM; 340,000 tested, 0.098% active; HEK cells, CFP/YFP FRET ICDI-IQ, plate reader, 10 min; percent FRET-ratio fall versus neutral wells;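 active = mean replicate inhibition of at least 30% and at least 1% of replicates passing that level; inconclusive = only one of the two criteria is met; inactive = neither criterion is met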;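 also: 0% = median of the neutral control wells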
Starred values were filed as active, the others as inactive; ? = inconclusive; / = no result given; ! = not active in a repeat.

SMILES | Xi reactivation | CASP6 VEID inh | DENV2 CPE rescue | FN deposition inh | CaV13 FRET inh
COc1cccc(-c2cnc3c(c2)C(=O)N([C@@H](C)CO)C[C@@H](C)[C@H](CN(C)C(=O)Nc2ccccc2F)O3)c1 | 1 | / | 6 | / | /
CNC[C@H]1Oc2c(NS(=O)(=O)c3ccc(Cl)cc3)cccc2C(=O)N([C@H](C)CO)C[C@H]1C | 0 | 3 | 79* | -4 | /
O=C(C[C@H]1CC[C@H](NC(=O)NC2CCCC2)[C@H](CO)O1)NCc1ccc(F)cc1 | 0 | -2 | -3 | / | /
CO[C@@H]1CN(C)C(=O)c2cc(NC(=O)c3cnccn3)ccc2OC[C@H](C)N(CCc2ccccc2)C[C@H]1C | 0 | -2 | -12 | -9 | /
CCCNC(=O)C[C@H]1C[C@@H]2c3cc(NS(=O)(=O)c4ccccc4)ccc3O[C@@H]2[C@@H](CO)O1 | 0 | / | -1 | -12 | /
COc1ccc(NC(=O)N2CC(=O)N3[C@@H](CO)[C@H](c4ccc(C5=CCCC5)cc4)[C@@H]3C2)cc1 | 0 | -1 | -6 | / | /
COc1ccc(CNC(=O)c2cccnc2Sc2ccc(C)c(C)c2)cc1 | 1 | / | / | -13 | -1
O=C1N=C(N2C=CC(=C3C=CNC=C3)C=C2)/C(=C/N=NC(=O)c2ccccc2O)S1 | 0 | 36* | -7 | -13 | -18
Cc1cc(C)cc(NC(=O)c2ccc([N+](=O)[O-])o2)c1 | 0 | / | 0 | -6 | -5
Cc1noc(C)c1S(=O)(=O)Nc1ccc2c(c1)C(=O)N([C@@H](C)CO)C[C@H](C)[C@@H](CN(C)Cc1ccc(Cl)c(Cl)c1)OCCCC[C@H](C)O2 | 0 | 4 | 23* | / | /
C[C@@H]1CN([C@@H](C)CO)C(=O)CCCn2cc(nn2)CO[C@@H]1CN(C)C(=O)CCC(F)(F)F | 0 | / | / | 2 | /
O=C(CSc1nc2ccccc2c(=O)n1-c1ccccc1F)Nc1ccc2c(c1)CCC2 | 0 | 1 | 1 | 31* | -4
C[C@@H]1CN([C@H](C)CO)C(=O)c2cccc(NC(=O)Nc3ccc4c(c3)OCO4)c2O[C@H]1CN(C)C(=O)Nc1ccccc1 | -1 | / | 100* | / | /
COc1ccc(NC(=O)Nc2cccc3c2O[C@H](CN(C)S(=O)(=O)c2ccccc2)[C@H](C)CN([C@@H](C)CO)C3=O)cc1 | 0 | -1 | 80* | / | /
CC(C)NC(=O)N1[C@H](CO)[C@H]2c3ccccc3N(C(=O)Nc3ccccc3)C[C@H]21 | 1 | 4 | 21* | 14 | /
CC(=O)c1cccc(OCC(=O)N(C)CC(=O)NCc2ccco2)c1 | 1 | 49* | 8 | 0 | -7
CNC[C@H]1Oc2ccc(NS(C)(=O)=O)cc2CC(=O)N(C)C[C@@H]1C | 0 | / | / | -11 | /
CCOc1ccc(/C=C/C(=O)N(CC)CC(=O)Nc2c(F)cccc2F)cc1OC | 0 | 1 | 1 | -7 | -9
O=C(COc1ncnc2sccc12)NC1CCS(=O)(=O)C1 (stereo not drawn) | 0 | 5 | 28* | 1 | -17
COc1ccc(C(=O)Nc2cc3c(oc2=O)CCCC3=O)cc1 | 0 | 44* | / | -5 | -4
COc1ccc2c3c([nH]c2c1)[C@H](CO)N(C)CC31CCN(C(=O)c2ccccc2F)CC1 | 0 | 4 | -4 | -3 | /
CNC(=S)N1CCC(C(=O)c2ccc(Cl)cc2)CC1 | 0 | 0 | 22* | 8 | -9
O=C(Nc1cc(C(F)(F)F)ccc1N1CCOCC1)C1=NN(c2ccccc2)C(=O)CC1 | 0 | -1 | -4 | 0 | -5
CCCC(=O)N1CCC2(CC1)CN(C(=O)C1CC1)[C@H](CO)c1[nH]c3cc(OC)ccc3c12 | 0 | 2 | 34* | / | /
C[C@H]1CCCCO[C@@H](CN(C)CC2CCCCC2)[C@@H](C)CN([C@@H](C)CO)C(=O)c2cc(NC(=O)NC3CCCCC3)ccc2O1 | 0 | / | -15 | 5 | /
SMILES | Xi reactivation | CASP6 VEID inh | DENV2 CPE rescue | FN deposition inh | CaV13 FRET inh
COc1cccc(-c2ccc3c(c2)[C@@H]2[C@@H](CCN2C(=O)c2ccc(F)cc2)[C@H](CO)N3C)c1 | 0 | / | 24* | -1 | /
Cn1cnc(S(=O)(=O)N2CCCCN3[C@H](C2)[C@H](c2ccc(C4=CCCC4)cc2)[C@@H]3CO)c1 | / | / | -3 | / | /
Cc1ccc(-c2cn3nc(-c4ccccc4)c(-c4ccccc4)nc3n2)cc1 | 78* | 4 | 0 | 12 | -3
CCNC(=O)[C@@H]1[C@@H](CO)[C@@H]2Cn3c(ccc(-c4cncnc4)c3=O)[C@@H]2N1Cc1ccc2c(c1)OCO2 | 0 | -1 | ? | / | /
CCC(=O)Nc1ccc(C(=O)COC(=O)c2nc3nccc(C)n3n2)cc1 | 0 | 69* | -2 | 1 | -7
C[C@@H]1CN([C@@H](C)CO)C(=O)c2cc(NC(=O)Nc3ccc(F)cc3)ccc2O[C@@H](C)CCCCO[C@H]1CN(C)Cc1ccncc1 | 0 | / | -3 | 3 | /
COc1ccc2c3c(n(C)c2c1)[C@@H](CO)N(C(C)=O)CC31CN(C(=O)c2cnccn2)C1 | 0 | 1 | 3 | / | /
COc1ccc(Br)cc1C1CC(=O)N2CN(C)CSC2=C1C#N (stereo not drawn) | 0 | 35* | -8 | -19 | ?
Cc1noc(C)c1S(=O)(=O)Nc1ccc2c(c1)C(=O)N([C@H](C)CO)C[C@H](C)[C@H](CN(C)Cc1ccc(C(=O)Nc3ccccc3N)cc1)O2 | 0 | -1 | 24* | -10 | /
CCOC(=O)[C@@H]1[C@H]2COc3cc(OC)ccc3[C@H]2N2C(=O)N(c3cccc(F)c3)C(=O)[C@]12C | 0 | 51* | 104* | 6 | -5
O=C(C[C@H]1CC[C@H]2[C@@H](COC[C@@H](O)CN2Cc2cccc(C(F)(F)F)c2)O1)NCc1ccc(F)cc1 | 0 | -1 | 111* | -2 | /
C[C@@H](CSc1ccc(Br)cc1)CN1CC[C@H](NC(=O)OCc2ccccc2)CCC1=O | 0 | -3 | 75* | -7 | -4
CCOc1c2ccc(C(=O)NCc3ccc4c(c3)OCO4)cc2nn1CC | 0 | 1 | 32* | -10 | -6
COc1ccc(CNC(=O)C[C@@H]2C=C[C@H](NC(=O)c3ccc4c(c3)OCO4)[C@H](CO)O2)cc1 | 0 | -1 | 7 | -3 | /
CC(C)NC(=O)N(C)C[C@@H]1Oc2ccc(NC(=O)Cc3cn(C)c4ccccc34)cc2C(=O)N([C@@H](C)CO)C[C@H]1C | 0 | -2 | 80* | / | /
